Assay results collected from several papers.
Lines come from different studies, so protocols differ.
Observed: cell growth or viability

The IC50 of `CCCc1cc(=O)n2nc(NCc3c(F)cc(Cl)cc3F)c(C#N)c2[nH]1` is reported as over 50 µM (U-87 MG; ATP luminescence; 72 h).
For `CC[C@@]1(OC(=O)[C@@H]2CCCN2)C(=O)OCc2c1cc1n(c2=O)Cc2cc3cc4c(cc3nc2-1)OCO4`, the IC50 was 0.125 µM (HCT-116; MTT).
`O=c1c2ccccc2nc(S)n1-c1ccccc1` gave a viability of 73.5% (HCT-116; LDH; 200 µg/mL, 24 h).
For `COc1cccc2c1C(=O)c1c(O)c3c(c(O)c1C2=O)C[C@@](O)(C(=O)CO)C[C@@H]3O[C@H]1C[C@H](N)[C@H](O)[C@H](C)O1`, the IC50 was 1.2 µg/mL (SK-OV-3; 48 h).
For `CC1=C(O)C(=O)C=C2C1=CC=C1[C@@]2(C)CC[C@@]2(C)[C@@H]3C[C@](C)(C(=O)O)CC[C@]3(C)CC[C@]12C`, the IC50 was 0.39 µM (AGS; MTT; 48 h).
With `Cc1cccc2[nH]cc(CNCC3(N4CCCC4)COC3)c12` the viability was 52.5% (U-87 MG; 30 µM, 48 h).
For `Cc1cc(N(CCO)CCO)ccc1C=O`, the IC50 was over 10 µg/mL (SN12K1).
`CC[C@@]1(OC(=O)[C@@H](N)Cc2ccccc2)C(=O)OCc2c1cc1n(c2=O)Cc2cc3cc4c(cc3nc2-1)OCO4` has an IC50 of 0.038 µM (HCT-116; MTT).
The GI50 of `Cc1c(Cc2cccc(N(C)S(=O)(=O)CCCNCCCC(=O)N3CCN(c4ccc(Nc5c(C(N)=O)cnc6ccc(-c7cnc8ccccc8c7)cc56)cc4C(F)(F)F)CC3)c2)c(=O)oc2cc(OC(=O)N(C)C)ccc12` is reported as 5.47 µM (HCT-116; CCK-8).
`Cc1ccc2c(CNCC3(N4CCCC4)COC3)c[nH]c2c1` gave a viability of 27.6% (U-87 MG; 30 µM, 48 h).
The IC50 of `COc1cc2c(c3c1C(=O)C[C@@H](c1ccccc1)O3)[C@H]1[C@@H](O2)OC(C)(C)[C@@H]1OC(C)=O` is reported as over 10 µM (Raji; MTS; 48 h).
`CC[C@@]1(OC(=O)C(C)c2cccc(C(=O)c3ccccc3)c2)C(=O)OCc2c1cc1n(c2=O)Cc2cc3cc4c(cc3nc2-1)OCO4` (stereo partly shown) gave an IC50 of 0.302 µM (HCT-116; MTT).
`Cc1cc(N(CCOS(C)(=O)=O)CCOS(C)(=O)=O)ccc1C=O` gave an IC50 of 0.79 µg/mL (SN12K1).
